What follows are compounds tested on E. coli BW25113 ΔtolC growth inhibition, OD615 (assay: E. coli ΔtolC antibacterial growth inhibition – strain BW25113 ΔtolC::kan, dose response (AID 617)).
Summary of the method: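 System: E. coli BW25113 ΔtolC::kan bacteria. Amount: 1:1000 diluted subculture inoculum. Medium: LB broth supplemented with kanamycin at 50 µg/mL. Compound dosing: serial dilution series of compound. Schedule: 20 h exposure at 37 °C. Detection: OD615. Measure: IC50 of bacterial growth inhibition. Benchmarks: chloramphenicol control, 30 µM final.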

In order of falling IC50:
1. COCc1cc(C)nc2sc3c(=O)oc(C)nc3c12  96.2 µM
2. O=C(Nc1ccc2nc(-c3cccs3)[nH]c2c1)c1ccco1  82.7 µM
3. OC(c1cccc(OCc2ccccc2)c1)c1nnc(-c2ccccc2)o1 (stereo unspecified)  72.1 µM
4. COc1ccc(CNC(=O)c2cc(-c3ccccc3OC)on2)cc1  56 µM
5. c1ccc(N2CCN(c3ncnc4c3oc3ccccc34)CC2)cc1  40.5 µM
6. Cc1nc2ccc(C(C(F)(F)F)(C(F)(F)F)C(F)(F)F)cc2[nH]1  33.4 µM
7. O=C(Nc1ccc(CN2CCOCC2)cc1)c1ccc(-c2ccc(Br)cc2)o1  30.4 µM
8. c1ccc2oc(SCc3nc4ccccc4s3)nc2c1  29.1 µM
9. CCc1c(C(=O)Nc2ncn(Cc3cccc(C)c3)n2)csc1C  29.1 µM
10. COc1ccccc1N1CCN(C(c2ccc(Cl)cc2)c2nnnn2C(C)(C)C)CC1 (stereo unspecified)  26.5 µM
11. Cc1ccc2c(c1)c1c(n2CC(O)Cn2c(C)nc3ccccc32)/C(=N\O)CCC1 (stereo unspecified)  26.1 µM
12. O=C(COc1ccccc1)Nc1ccccc1N1CCCCC1  25.6 µM
13. CCOC(=O)c1sc2nc(CC(=O)OC)nc(N3CCN(c4ccccn4)CC3)c2c1C  25.1 µM
14. N#Cc1nc(Cc2cccc3ccccc23)oc1NCCCn1ccnc1  24.2 µM
15. N#Cc1nc(COc2ccc(Br)cc2)oc1NCCCn1ccnc1  23.7 µM
16. COc1ccc(-c2noc(CCCc3ccccc3)n2)cc1OC  23.1 µM
17. O=C(Nc1ccc(C(F)(F)F)cc1)C1CCCN1S(=O)(=O)c1cccc2cccnc12 (stereo unspecified)  22.6 µM
18. O=S(=O)(NC1CCCC1)c1ccc(S(=O)(=O)N(Cc2cccs2)CC2CCCO2)cc1 (stereo unspecified)  21 µM
19. COc1ccc(-n2c(C)nc3c(cnn3-c3ccc(Cl)cc3)c2=O)cc1  20.9 µM
20. CC(C)C(c1nnnn1C1CCCC1)N1c2ccccc2CC1C (stereo unspecified)  20.8 µM
21. Cc1ccc(-c2csc(N(CC3CCCO3)C(=O)c3ccco3)n2)cc1 (stereo unspecified)  20.8 µM
22. CC1CN(c2nc3c(c(=O)n(Cc4ccc(Cl)c(Cl)c4)c(=O)n3C)n2C)CC(C)O1 (stereo unspecified)  20.4 µM
23. Cc1nn(-c2ccc(F)cc2)c2sc(C(=O)N3CCCCCC3)cc12  20.2 µM
24. Cc1cccc(N2CCN(C(=O)C34CC5CC(CC(C5)C3)C4)CC2)c1C  19.6 µM
25. Cc1onc(-c2c(F)cccc2Cl)c1C(=O)Nc1nc2c(s1)CCCC2  19.4 µM
26. COc1ccc2[nH]c(=O)c(CN(C(=O)NC3CCCCC3)C3CCCCC3)cc2c1  19.4 µM
27. CC1CCN(c2oc(-c3ccccc3F)nc2C#N)CC1  19.2 µM
28. Cc1cc(NC(=O)c2noc3c2CCCC3)nn1Cc1ccc(Cl)cc1  18.4 µM
29. O=C(CCSc1nnc2scc(-c3ccccc3)n12)Nc1nc(-c2ccccc2)ns1  16.6 µM
30. COc1ccccc1C1SCCN1S(=O)(=O)c1cccc(C(F)(F)F)c1 (stereo unspecified)  16.4 µM
31. CCCCOc1ccccc1Cn1c(=O)oc2ccc(C)cc21  16.4 µM
32. NC1=NC(c2cn(-c3ccccc3)nc2-c2cccs2)n2c(nc3ccccc32)N1 (stereo unspecified)  16.4 µM
33. C=CCn1cc(C(=O)NCc2ccco2)c(=O)c2cc(S(=O)(=O)N3CCCCCC3)ccc21  16.1 µM
34. COc1ccccc1-c1noc(CCC(=O)Nc2cccc(C(F)(F)F)c2)n1  15.9 µM
35. CC(C)C(c1nnnn1C1CCCC1)N1CCCc2ccccc21 (stereo unspecified)  15.7 µM
36. COC(=O)c1sc(N2C(=O)C(O)=C(C(=O)c3ccc(C)o3)C2c2ccc(F)cc2)nc1C (stereo unspecified)  15.6 µM
37. CCOc1ccc(C(=O)C2CCN(CC(=O)Nc3ccccc3N3CCOCC3)CC2)cc1  15.6 µM
38. COc1cccc(N2CC(C(=O)Nc3ccc(C(=O)OC(C)C)cc3)CC2=O)c1 (stereo unspecified)  15 µM
39. COc1ccc(-n2c(COc3ccccc3)nnc2SCc2ccc(C#N)cc2)cc1  14.2 µM
40. CCOC(=O)N1CCN(S(=O)(=O)c2ccc(OCC)c3ccccc23)CC1  14.2 µM
41. COC(=O)c1ccccc1NC(=O)N1c2ccccc2CC1C (stereo unspecified)  14.1 µM
42. CCOC(=O)c1c(NC(=O)CN(CC)CC)sc2c1CCC2  13.8 µM
43. Cc1ccc(NC(=O)N2CCC(c3nc4c(nnn4Cc4cccc(Cl)c4)c(=O)[nH]3)CC2)cc1  13.5 µM
44. CCOCCn1c(CN(Cc2ccccc2)Cc2ccccc2)nc2c1c(=O)n(C)c(=O)n2C  13.2 µM
45. CCn1c(=N)n(CC(=O)C23CC4CC(CC(C4)C2)C3)c2ccccc21  13 µM
46. N#CC1=C(SCC(=O)c2cc3ccccc3oc2=O)NC(=O)C(C#N)C12CCCC2 (stereo unspecified)  12.7 µM
47. CCC(C)(C)n1nnnc1CN(Cc1ccc(Cl)cc1)Cc1ccco1  12.6 µM
48. O=C(CN1CCN(c2nc(-c3ccc(F)cc3)cs2)CC1)NCc1ccc2c(c1)OCO2  11.1 µM
49. CCOC(=O)C1=C(C)NC(SCC(=O)Nc2cc(C)on2)=C(C#N)C1c1cccs1 (stereo unspecified)  11 µM
50. Cc1ccc(SCC(=O)N(Cc2nc(-c3ccccc3)no2)C(C)C)cc1  10.8 µM
51. O=C(c1cc2nc(-c3ccco3)cc(C(F)(F)F)n2n1)N1CCN(c2ccccc2)CC1  10.3 µM
52. CCn1c2ccccc2c2cc(NC(=O)c3ccco3)ccc21  8.97 µM
53. COC(=O)c1c(NC(=O)Cc2cccs2)sc2c1CCCC2  8.83 µM
54. Cc1cc(Cl)ccc1OC(C)C(=O)Nc1ccccc1N1CCOCC1 (stereo unspecified)  8.59 µM
55. CCOC(=O)N1CCN(c2nc3ccccc3nc2C(C#N)S(=O)(=O)c2ccc(C)cc2)CC1 (stereo unspecified)  7.88 µM
56. COc1ccc(Oc2cn[nH]c2-c2ccc(O)cc2O)cc1  7.86 µM
57. O=C(Nc1ccc2c(c1)OCO2)c1ccc(COc2ccc3c(c2)CCC3)o1  7.79 µM
58. COCc1nnc(NC(=O)c2ccc(S(=O)(=O)N3CCCCCC3)cc2)o1  7.62 µM
59. CN(Cc1ccccc1)c1nc2c(c(=O)n(C)c(=O)n2C)n1CCCc1ccccc1  7.51 µM
60. O=C(Cc1ccc(Br)cc1)c1ccc(O)cc1O  7.26 µM
61. O=C(Nc1ccc(Cl)cc1)N1CCC(c2nc(-c3cccs3)no2)CC1  6.4 µM
62. CCCCCCC(=O)N1CCC(c2nc3c(nnn3Cc3ccccc3Cl)c(=O)[nH]2)CC1  6.36 µM
63. c1ccc(-c2oc3ncnc(NCCCn4ccnc4)c3c2-c2ccccc2)cc1  6.05 µM
64. O=C(CCCOc1ccc(Cl)cc1Cl)N1CCN(c2ccccn2)CC1  6.04 µM
65. Cc1ccc(Nc2nc(N)nc(CN3CCN(c4ccccc4)CC3)n2)cc1Cl  5.97 µM
66. CCOC(=O)c1csc(Nc2nc3ccc(F)cc3s2)n1  5.89 µM
67. CCOC(=O)N1CCC(Nc2nc3ccccc3nc2NS(=O)(=O)c2ccc(Cl)cc2)CC1  5.49 µM
68. O=S(=O)(Nc1cccc2ncccc12)c1cccs1  5.24 µM
69. CCOC(=O)N1CCc2c(sc(NC(=O)c3ccc(Cl)s3)c2C(N)=O)C1  5.13 µM
70. COc1ccc(C/C(O)=C(\C#N)c2nc3ccccc3s2)cc1  5.12 µM
71. COc1cccc(C2/C(=C(/O)c3ccc(C)cc3)C(=O)C(=O)N2Cc2ccco2)c1 (stereo unspecified)  4.54 µM
72. N#CC1=C(SCC(=O)NC23CC4CC(CC(C4)C2)C3)NC(=O)C(C#N)C12CCCCC2 (stereo unspecified)  4.11 µM
73. Cc1ccsc1C(=O)Nc1nnc(-c2ccco2)o1  3.92 µM
74. CC(=O)c1c(C)n([O-])c2ccccc2[n+]1=O  3.89 µM
75. Cc1nc2c(-c3ccccc3)c(C)[nH]n2c(=O)c1Cl  3.59 µM
76. Cc1cc(C)n(-c2nc(NC(C)C)nc(NC(C)C)n2)n1  2.96 µM
77. Cc1ccc(S(=O)(=O)c2nc(Nc3nccs3)sc2Cl)cc1  2.48 µM
78. COc1cccc2sc(Nc3nc(-c4ccccn4)cs3)nc12  1.79 µM
79. COC(=O)CNS(=O)(=O)c1ccc(Cc2ccc(S(=O)(=O)NCC(=O)OC)cc2)cc1  1.29 µM
80. CSc1nc2ccc(NS(=O)(=O)c3ccc(Cl)s3)cc2s1  0.72 µM
81. Cc1ccc(Nc2cc(C)nn2-c2nc(C)cc(=O)[nH]2)cc1  0.18 µM
